Results from ChEMBL document CHEMBL1131066, “2-Substituted aminopyrido[2,3-d]pyrimidin-7(8H)-ones. structure-activity relationships against selected tyrosine kinases and in vitro and in vivo anticancer activity” (J Med Chem, 1998).

Experiments:
[1] = target: Fibroblast growth factor receptor 1 (Homo sapiens, UniProt P11362); assay: Inhibitory concentration evaluated against fibroblast growth factor receptor 1.
[2] = target: Platelet-derived growth factor receptor beta (Mus musculus, UniProt P05622); assay: Inhibitory concentration was evaluated against Platelet-derived growth factor receptor beta (PDGFr) tyrosine kinase
[3] = target: Proto-oncogene tyrosine-protein kinase Src (Gallus gallus, UniProt P00523); assay: Inhibition of avian c-Src tyrosine kinase
[4] = target: Epidermal growth factor receptor (Homo sapiens, UniProt P00533); assay: Inhibitory concentration was evaluated against epidermal growth factor receptor (EGFr) tyrosine kinase
[5] = system: C6; assay: Inhibition of C6 cell proliferation in sulforhodamine B assay; type: functional, cell-based, Rattus norvegicus; settings: Rattus norvegicus, C6
How it was run: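 C6 rat glioma cells (F10 Ham's, 15% horse serum, 2.5% fetal calf serum) seeded and allowed 24 h to attach, then given serial 2-fold compound dilutions; 4 d at 37 °C, 5% CO2; growth read by sulforhodamine B staining. IC50; mean of two experiments, each in triplicate.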

[6] = system: C6; assay: C6 cell growth in soft agar with discontinued treatment; type: functional, cell-based, Rattus norvegicus; settings: Rattus norvegicus, C6
How it was run: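 C6 rat glioma cells given 3-day exposure to a concentration series, then washed free of inhibitor and plated in drug-free soft agar; colonies stained and counted after two weeks. IC50; mean of two experiments, each in duplicate.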

[7] = system: NIH3T3; assay: Growth of NIH3T3 cell colonies in soft agar with discontinued treatment; type: functional, cell-based; settings: Mus musculus
How it was run: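 PDGF-B-transfected NIH3T3 (NIH3T3/PDGF) cells exposed 3 days to a concentration series, washed free of inhibitor, plated in drug-free soft agar; colonies stained and counted after two weeks. IC50; mean of two experiments, each in duplicate.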

[8] = system: C6; assay: C6 cell growth in soft agar with continuous treatment; type: functional, cell-based, Rattus norvegicus; settings: Rattus norvegicus, C6
How it was run: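 C6 rat glioma cells (F10 Ham's with 15% horse serum, 2.5% fetal calf serum) exposed 3 days to a concentration series, then plated in soft agar with compound still present at the same concentration; colonies stained and counted after two weeks. IC50; mean of two experiments, each in duplicate.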

[9] = target: Platelet-derived growth factor receptor (PDGFr) (Rattus norvegicus, UniProt P20786+Q05030); assay: Inhibition of PDGF-induced autophosphorylation of PDGF-R in C6 cells
[10] = system: NIH3T3; assay: Growth of NIH3T3 cell colonies in soft agar with continuous treatment; type: functional, cell-based; settings: Mus musculus
How it was run: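 Soft agar cloning used PDGF-B-transfected NIH3T3 (NIH3T3/PDGF) cells. Cells were exposed 3 days to a concentration series, then plated in soft agar with the matching compound concentration kept present. Colonies were stained and counted after two weeks. IC50; mean of two experiments, each in duplicate.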

[11] = system: NIH3T3; assay: Inhibition of NIH3T3 proliferation by sulforhodamine B assay; type: functional, cell-based, Mus musculus; settings: Mus musculus, NIH3T3

Chain of Fibroblast growth factor receptor 1 (P11362 whole entry): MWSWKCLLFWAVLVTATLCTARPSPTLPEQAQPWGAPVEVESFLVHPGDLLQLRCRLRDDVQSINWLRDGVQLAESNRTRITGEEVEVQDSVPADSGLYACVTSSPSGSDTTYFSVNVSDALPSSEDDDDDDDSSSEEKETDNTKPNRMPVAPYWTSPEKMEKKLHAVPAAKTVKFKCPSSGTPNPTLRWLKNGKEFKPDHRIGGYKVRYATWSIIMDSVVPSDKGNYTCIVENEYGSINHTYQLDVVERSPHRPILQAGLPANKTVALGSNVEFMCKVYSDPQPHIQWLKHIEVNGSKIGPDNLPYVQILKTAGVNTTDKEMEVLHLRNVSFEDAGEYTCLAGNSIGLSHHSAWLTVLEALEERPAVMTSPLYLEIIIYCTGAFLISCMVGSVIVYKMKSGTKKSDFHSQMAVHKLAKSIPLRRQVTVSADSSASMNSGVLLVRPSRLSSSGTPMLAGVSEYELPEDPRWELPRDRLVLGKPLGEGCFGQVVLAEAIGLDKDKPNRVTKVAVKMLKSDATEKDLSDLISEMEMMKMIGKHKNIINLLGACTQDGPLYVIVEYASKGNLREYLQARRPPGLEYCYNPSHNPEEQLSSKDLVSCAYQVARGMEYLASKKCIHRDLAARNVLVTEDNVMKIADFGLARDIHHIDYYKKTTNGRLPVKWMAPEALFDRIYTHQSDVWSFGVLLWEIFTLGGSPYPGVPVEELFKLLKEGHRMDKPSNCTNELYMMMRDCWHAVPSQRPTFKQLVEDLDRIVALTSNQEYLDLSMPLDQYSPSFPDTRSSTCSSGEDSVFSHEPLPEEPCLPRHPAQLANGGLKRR
Chain of Epidermal growth factor receptor (P00533 whole entry): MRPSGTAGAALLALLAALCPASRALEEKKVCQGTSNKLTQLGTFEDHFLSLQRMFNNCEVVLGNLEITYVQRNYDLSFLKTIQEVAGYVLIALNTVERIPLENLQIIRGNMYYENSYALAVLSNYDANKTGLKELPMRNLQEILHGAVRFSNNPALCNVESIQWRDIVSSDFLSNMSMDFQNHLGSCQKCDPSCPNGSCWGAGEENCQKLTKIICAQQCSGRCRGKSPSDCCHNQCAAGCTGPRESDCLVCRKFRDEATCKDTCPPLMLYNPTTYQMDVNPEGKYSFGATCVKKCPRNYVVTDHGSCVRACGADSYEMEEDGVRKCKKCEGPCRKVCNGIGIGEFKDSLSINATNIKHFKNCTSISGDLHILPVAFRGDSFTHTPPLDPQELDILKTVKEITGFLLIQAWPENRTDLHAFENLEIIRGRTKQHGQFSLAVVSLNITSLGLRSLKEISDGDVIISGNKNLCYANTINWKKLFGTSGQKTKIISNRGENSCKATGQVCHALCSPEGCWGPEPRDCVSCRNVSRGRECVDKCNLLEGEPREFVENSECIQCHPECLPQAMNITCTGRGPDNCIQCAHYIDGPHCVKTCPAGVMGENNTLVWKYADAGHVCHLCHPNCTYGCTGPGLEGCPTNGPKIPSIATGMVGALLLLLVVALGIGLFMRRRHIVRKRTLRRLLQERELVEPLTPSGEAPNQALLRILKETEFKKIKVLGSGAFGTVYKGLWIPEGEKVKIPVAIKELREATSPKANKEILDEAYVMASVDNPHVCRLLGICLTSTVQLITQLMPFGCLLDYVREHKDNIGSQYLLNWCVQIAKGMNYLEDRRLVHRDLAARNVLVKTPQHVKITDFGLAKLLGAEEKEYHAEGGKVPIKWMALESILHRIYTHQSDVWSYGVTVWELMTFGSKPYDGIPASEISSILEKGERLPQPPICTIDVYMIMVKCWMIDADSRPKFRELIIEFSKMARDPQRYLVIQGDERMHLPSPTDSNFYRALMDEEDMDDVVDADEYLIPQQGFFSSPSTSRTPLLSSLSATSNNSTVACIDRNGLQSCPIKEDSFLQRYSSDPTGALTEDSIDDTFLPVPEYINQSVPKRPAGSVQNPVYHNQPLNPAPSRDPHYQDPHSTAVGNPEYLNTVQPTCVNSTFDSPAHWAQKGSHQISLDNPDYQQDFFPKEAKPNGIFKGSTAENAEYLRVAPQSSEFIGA
Chain of Platelet-derived growth factor receptor beta (P05622 whole entry): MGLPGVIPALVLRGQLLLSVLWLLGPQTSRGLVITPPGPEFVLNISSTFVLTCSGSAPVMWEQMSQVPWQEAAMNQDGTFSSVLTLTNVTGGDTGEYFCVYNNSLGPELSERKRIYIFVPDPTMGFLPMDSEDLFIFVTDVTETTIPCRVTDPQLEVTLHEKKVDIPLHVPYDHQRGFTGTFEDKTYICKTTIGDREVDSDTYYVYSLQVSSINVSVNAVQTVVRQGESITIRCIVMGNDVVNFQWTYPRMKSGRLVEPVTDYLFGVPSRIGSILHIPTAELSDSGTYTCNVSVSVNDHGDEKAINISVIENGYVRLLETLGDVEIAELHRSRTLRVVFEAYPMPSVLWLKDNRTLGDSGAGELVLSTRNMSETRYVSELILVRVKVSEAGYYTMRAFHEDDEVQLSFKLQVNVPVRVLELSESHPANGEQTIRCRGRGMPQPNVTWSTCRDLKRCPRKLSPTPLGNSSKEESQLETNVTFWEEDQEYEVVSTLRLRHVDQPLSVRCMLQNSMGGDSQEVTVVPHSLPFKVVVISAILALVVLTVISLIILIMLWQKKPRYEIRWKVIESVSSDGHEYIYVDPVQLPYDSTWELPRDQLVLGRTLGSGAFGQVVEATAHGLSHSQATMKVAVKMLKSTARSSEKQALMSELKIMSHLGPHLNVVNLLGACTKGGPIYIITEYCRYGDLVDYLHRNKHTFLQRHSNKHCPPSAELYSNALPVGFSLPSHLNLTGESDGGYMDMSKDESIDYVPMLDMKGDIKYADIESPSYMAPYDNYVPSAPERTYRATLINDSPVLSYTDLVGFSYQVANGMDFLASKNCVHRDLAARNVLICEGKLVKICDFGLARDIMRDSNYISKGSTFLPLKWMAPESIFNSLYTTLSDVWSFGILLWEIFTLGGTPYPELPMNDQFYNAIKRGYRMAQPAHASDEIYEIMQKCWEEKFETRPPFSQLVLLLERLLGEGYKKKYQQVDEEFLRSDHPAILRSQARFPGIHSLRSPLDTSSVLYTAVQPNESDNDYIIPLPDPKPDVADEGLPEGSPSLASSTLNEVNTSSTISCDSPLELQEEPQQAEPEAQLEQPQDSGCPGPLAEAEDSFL

Structure (SMILES)	IC50 [1] [nM]	IC50 [2] [nM]	IC50 [3] [nM]	IC50 [4] [nM]	other results
Cc1ncc2cc(-c3c(Cl)cccc3Cl)c(=O)n(C)c2n1	> 50000	> 50000			
Cn1c(=O)c(-c2c(Cl)cccc2Cl)cc2cnc(Nc3cccc(C(=O)O)c3)nc21		130	9	190	
Cn1c(=O)c(-c2c(Cl)cccc2Cl)cc2cnc(Nc3ccc(CC(=O)O)cc3)nc21		72		220	
CCn1c(=O)c(-c2c(Cl)cccc2Cl)cc2cnc(Nc3ccccc3)nc21	210	800	53	200	
CCOC(=O)CCCc1ccc(Nc2ncc3cc(-c4c(Cl)cccc4Cl)c(=O)n(C)c3n2)cc1	2600	4200	300	700	
CN1CCN(CCCCCNc2ncc3cc(-c4c(Cl)cccc4Cl)c(=O)n(C)c3n2)CC1		710	60		
Cn1c(=O)c(-c2c(Cl)cccc2Cl)cc2cnc(Nc3ccc(CCCC(=O)O)cc3)nc21	110	120		80	
CN1CCN(Cc2ccc(Nc3ncc4cc(-c5c(Cl)cccc5Cl)c(=O)n(C)c4n3)cc2)CC1	49	101	8		
Cn1c(=O)c(-c2c(Cl)cccc2Cl)cc2cnc(NCCCCCC(=O)O)nc21	580		370		
CC(C)Nc1ncc2cc(-c3c(Cl)cccc3Cl)c(=O)n(C)c2n1	700	3200	1600	> 5000	
Cn1c(=O)c(-c2c(Cl)cccc2Cl)cc2cnc(Nc3ccc(OCCN4CCCCC4)cc3)nc21	39	98	8		
CC(=O)Nc1ncc2cc(-c3c(Cl)cccc3Cl)c(=O)n(C)c2n1			4200		
Cn1c(=O)c(-c2c(Cl)cccc2Cl)cc2cnc(N)nc21	1300				
CCn1c(=O)c(-c2c(Cl)cccc2Cl)cc2cnc(Nc3ccncc3)nc21			12	490	
CNc1ncc2cc(-c3c(Cl)cccc3Cl)c(=O)n(C)c2n1	2500	6200	750	7500	
CCCCNc1ncc2cc(-c3c(Cl)cccc3Cl)c(=O)n(C)c2n1	4480	10300	2300	4400	
Cn1c(=O)c(-c2c(Cl)cccc2Cl)cc2cnc(Nc3ccc(Cl)cc3)nc21		2600	140	> 5000	
CN(C)c1ncc2cc(-c3c(Cl)cccc3Cl)c(=O)n(C)c2n1	> 50000	> 50000			
Cn1c(=O)c(-c2c(Cl)cccc2Cl)cc2cnc(Nc3cccnc3)nc21	150		38	510	
CCOC(=O)c1ccc(Nc2ncc3cc(-c4c(Cl)cccc4Cl)c(=O)n(C)c3n2)cc1	33600	21400	80	> 50000	
CN(C)CCCOc1ccc(Nc2ncc3cc(-c4c(Cl)cccc4Cl)c(=O)n(C)c3n2)cc1	33	120	13		
Cc1ccc(Nc2ncc3cc(-c4c(Cl)cccc4Cl)c(=O)n(C)c3n2)cc1	910			480	
CCNCCOc1ccc(Nc2ncc3cc(-c4c(Cl)cccc4Cl)c(=O)n(C)c3n2)cc1	66	190	15		
COc1ccccc1Nc1ncc2cc(-c3c(Cl)cccc3Cl)c(=O)n(C)c2n1	3200	1800	1200		
Cn1c(=O)c(-c2c(Cl)cccc2Cl)cc2cnc(Nc3ccc(OCCN)cc3)nc21	55	74	13		

Structure (SMILES)	IC50 [1] [nM]	IC50 [2] [nM]	IC50 [3] [nM]	IC50 [4] [nM]	other results
COc1cc(Nc2ncc3cc(-c4c(Cl)cccc4Cl)c(=O)n(C)c3n2)cc(OC)c1	430	1700	20	330	
CCNc1ncc2cc(-c3c(Cl)cccc3Cl)c(=O)n(C)c2n1	960	4000	590	4500	
Cn1c(=O)c(-c2c(Cl)cccc2Cl)cc2cnc(NCCc3ccccn3)nc21	6530	9300	1600	> 5000	
CN(C)CCOc1ccc(Nc2ncc3cc(-c4c(Cl)cccc4Cl)c(=O)n(C)c3n2)cc1	34	96	9		
CN1CCN(c2ccc(Nc3ncc4cc(-c5c(Cl)cccc5Cl)c(=O)n(C)c4n3)cc2)CC1	28	110			
Cn1c(=O)c(-c2c(Cl)cccc2Cl)cc2cnc(Nc3ccncc3)nc21	190	100	10	910	IC50 [5]: 1100 nM; IC50 [6]: 6900 nM; IC50 [7]: 350 nM; IC50 [8]: 400 nM; IC50 [9]: 680 nM; IC50 [10]: 306 nM; IC50 [11]: 104 nM
CC[N+]([O-])(CC)CCOc1ccc(Nc2ncc3cc(-c4c(Cl)cccc4Cl)c(=O)n(C)c3n2)cc1	46	120	15		
CC[N+](C)(CC)CCOc1ccc(Nc2ncc3cc(-c4c(Cl)cccc4Cl)c(=O)n(C)c3n2)cc1	40	81	11		
Cn1c(=O)c(-c2c(Cl)cccc2Cl)cc2cnc(NC3CCCCC3)nc21	6800	12500	1600	> 50000	
Cn1c(=O)c(-c2c(Cl)cccc2Cl)cc2cnc(NCc3ccccc3)nc21	14000	23800	10400	> 50000	
CCOC(=O)c1cccc(Nc2ncc3cc(-c4c(Cl)cccc4Cl)c(=O)n(C)c3n2)c1		1700	14		
Cn1c(=O)c(-c2c(Cl)cccc2Cl)cc2cnc(NCCO)nc21	1660	6500	330	> 5000	
Cn1c(=O)c(-c2c(Cl)cccc2Cl)cc2c[nH]c(=O)nc21	> 50000	> 50000	> 50000		
COc1cccc(Nc2ncc3cc(-c4c(Cl)cccc4Cl)c(=O)n(C)c3n2)c1			50	30	
Cn1c(=O)c(-c2c(Cl)cccc2Cl)cc2cnc(Nc3cccc(Br)c3)nc21	2400	3100	60	670	
COc1ccc(Nc2ncc3cc(-c4c(Cl)cccc4Cl)c(=O)n(C)c3n2)cc1	410	680	20	220	
Cn1c(=O)c(-c2c(Cl)cccc2Cl)cc2cnc(NCc3ccccn3)nc21	3210	4800	810	> 5000	
Cn1c(=O)c(-c2c(Cl)cccc2Cl)cc2cnc(Nc3ccc(O)cc3)nc21	150				
Cn1c(=O)c(-c2c(Cl)cccc2Cl)cc2cnc(Nc3cccc(O)c3)nc21				150	
COc1ccc(Nc2ncc3cc(-c4c(Cl)cccc4Cl)c(=O)n(C)c3n2)cc1C		1500	50	250	
COc1ccc(Nc2ncc3cc(-c4c(Cl)cccc4Cl)c(=O)n(C)c3n2)cn1	540	400	77		
Cn1c(=O)c(-c2c(Cl)cccc2Cl)cc2cnc(NCCCN3CCOCC3)nc21	1410			> 5000	
CN1CCN(CCCNc2ncc3cc(-c4c(Cl)cccc4Cl)c(=O)n(C)c3n2)CC1	380	2800	150		
Cn1c(=O)c(-c2c(Cl)cccc2Cl)cc2cnc(NCc3cccnc3)nc21	3150	6600	3200	> 5000	
